Experimental data from ChEMBL document CHEMBL3525963, “Tissue distribution and elimination of [14C]apixaban in rats” (Drug Metab Dispos, 2011).

Tests used:
Format in all cases: ADME, organism-based
Details in all cases: in vivo
Rattus norvegicus [1] = test: Biodistribution in male Sprague-Dawley rat salivary gland at 5 mg/kg, po administered as single dose measured after 72 hrs; set-up: dose 5 mg/kg, dosed compound name [14C]-apixaban, route oral
Method in brief: (§1)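 Fasted male SD rats (225-252 g) each received one oral gavage dose of [14C]apixaban, 5 mg/kg (100 μCi/kg), in 0.5% Tween 80/Labrafil vehicle. One rat was killed per time point, from 0.5 to 168 h. Frozen carcasses were cut into 40 µm sagittal whole-body sections and read by QWBA phosphor imaging against [14C]glucose calibrants. Results are in µg apixaban eq/g; BLQ <0.037 µg eq/g.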

Brain = test: Biodistribution in male Sprague-Dawley rat brain at 5 mg/kg, po administered as single dose measured after 8 hrs; set-up: dose 5 mg/kg, dosed compound name [14C]-apixaban, route oral
Spleen = test: Biodistribution in female Sprague-Dawley rat spleen at 5 mg/kg, po administered as single dose measured after 24 hrs; set-up: dose 5 mg/kg, dosed compound name [14C]-apixaban, route oral
Method in brief: (§2)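 Quantitative whole-body autoradiography was run after a single 5 mg/kg (100 μCi/kg) oral gavage to fasted female or pregnant SD rats, one rat per time point. Carcasses were frozen in hexane/dry ice, and 40 µm sagittal sections were dried at −20°C for at least 48 h. Sections were exposed to a phosphor plate alongside [14C]glucose standards (0.001–6.5 µCi/g). Results are µg eq/g, with LLOQ 0.037 µg eq/g.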

Thymus [2] = test: Biodistribution in female Sprague-Dawley rat thymus at 5 mg/kg, po administered as single dose measured after 8 hrs; set-up: dose 5 mg/kg, dosed compound name [14C]-apixaban, route oral; method in brief: as §2
Rattus norvegicus [3] = test: Biodistribution in female Sprague-Dawley rat pituitary gland at 5 mg/kg, po administered as single dose measured after 8 hrs; set-up: dose 5 mg/kg, dosed compound name [14C]-apixaban, route oral
Method in brief: (§3)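 [14C]apixaban (20 μCi/mL in dosing solution) in 0.5% Tween 80 in Labrafil given by oral gavage to fasted female rats, 206-213 g, at 100 μCi/kg. One rat per time point was euthanized and snap-frozen. Sagittal 40 µm whole-body sections were read by QWBA phosphor imaging against [14C]glucose standards. Results are in µg eq apixaban/g, with LLOQ 0.037 μg eq/g.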

Rattus norvegicus [4] = test: Biodistribution in male Sprague-Dawley rat salivary gland at 5 mg/kg, po administered as single dose measured after 24 hrs; set-up: dose 5 mg/kg, dosed compound name [14C]-apixaban, route oral
Rattus norvegicus [5] = test: Biodistribution in male Sprague-Dawley rat bone marrow at 5 mg/kg, po administered as single dose measured after 72 hrs; set-up: dose 5 mg/kg, dosed compound name [14C]-apixaban, route oral; method in brief: as §1
Thymus [6] = test: Biodistribution in male Sprague-Dawley rat thymus at 5 mg/kg, po administered as single dose measured after 1 hr; set-up: dose 5 mg/kg, dosed compound name [14C]-apixaban, route oral
Adrenal gland = test: Biodistribution in male Sprague-Dawley rat adrenal gland at 5 mg/kg, po administered as single dose measured after 4 hrs; set-up: dose 5 mg/kg, dosed compound name [14C]-apixaban, route oral
Method in brief: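 [¹⁴C]Apixaban given by oral gavage at 5 mg/kg (100 μCi/kg) in 0.5% Tween 80 in Labrafil (1.0 mg/mL dosing solution) to rats fasted overnight through 4 h post-dose. One rat per time point; carcass frozen in hexane/dry ice. Quantitative whole-body autoradiography used 40 µm sagittal sections and a phosphor imaging plate calibrated with [¹⁴C]glucose standards (0.001–6.5 μCi/g). Read-out in µg eq apixaban/g; LLOQ 0.037 μg eq/g.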

Rattus norvegicus [7] = test: Biodistribution in pregnant Sprague-Dawley rat kidney cortex at 5 mg/kg, po administered as single dose measured after 8 hrs; set-up: dose 5 mg/kg, dosed compound name [14C]-apixaban, route oral
Muscle tissue = test: Biodistribution in pregnant Sprague-Dawley rat muscle at 5 mg/kg, po administered as single dose measured after 8 hrs; set-up: dose 5 mg/kg, dosed compound name [14C]-apixaban, route oral
Rattus norvegicus [8] = test: Biodistribution in pregnant Sprague-Dawley rat kidney cortex at 5 mg/kg, po administered as single dose measured after 24 hrs; set-up: dose 5 mg/kg, dosed compound name [14C]-apixaban, route oral
Rattus norvegicus [9] = test: Biodistribution in pregnant Sprague-Dawley rat pituitary gland at 5 mg/kg, po administered as single dose measured after 24 hrs; set-up: dose 5 mg/kg, dosed compound name [14C]-apixaban, route oral
Method in brief: (§4)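 Pregnant SD rats (270-319 g) were fasted overnight and given one oral gavage of 5 mg/kg (100 μCi/kg) in 0.5% Tween 80 in Labrafil. One rat was euthanized per time point (0.5, 1, 4, 8, 24, 48 h) and the carcass frozen. 40 µm sagittal sections were phosphor-imaged against [14C]glucose standards and results reported as µg eq/g; LLOQ 0.037 µg eq/g.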

Blood = test: AUC (0 to infinity) in female Sprague-Dawley rat blood at 5 mg/kg, po administered as single dose; set-up: time infinity, dose 5 mg/kg, dosed compound name [14C]-apixaban, route oral
Rattus norvegicus [10] = test: Biodistribution in pregnant Sprague-Dawley rat pituitary gland at 5 mg/kg, po administered as single dose measured after 48 hrs; set-up: dose 5 mg/kg, dosed compound name [14C]-apixaban, route oral; method in brief: as §4
Rattus norvegicus [11] = test: Biodistribution in female Sprague-Dawley rat kidney cortex at 5 mg/kg, po administered as single dose measured after 4 hrs; set-up: dose 5 mg/kg, dosed compound name [14C]-apixaban, route oral; method in brief: as §3
Liver [12] = test: Biodistribution in pregnant Sprague-Dawley rat liver at 5 mg/kg, po administered as single dose measured after 4 hrs; set-up: dose 5 mg/kg, dosed compound name [14C]-apixaban, route oral
Method in brief: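 Fasted pregnant SD rats (n=6, 270-319 g) each received one oral gavage dose of [14C]apixaban, 5 mg/kg (100 μCi/kg), in 0.5% Tween 80/Labrafil. One rat was killed at each of 0.5, 1, 4, 8, 24 and 48 h. Carcasses were frozen in hexane/dry ice, cut into 40 µm sagittal sections, exposed to phosphor plates and quantified against [14C]glucose standards as µg eq/g. LLOQ was 0.037 µg eq/g.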

Rattus norvegicus [13] = test: Biodistribution in pregnant Sprague-Dawley rat pituitary gland at 5 mg/kg, po administered as single dose measured after 4 hrs; set-up: dose 5 mg/kg, dosed compound name [14C]-apixaban, route oral
Rattus norvegicus [14] = test: Biodistribution in fetal brain of pregnant Sprague-Dawley rat at 5 mg/kg, po administered as single dose measured after 4 hrs; set-up: dose 5 mg/kg, dosed compound name [14C]-apixaban, route oral
Method in brief: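 Pregnant SD rats received a single oral gavage of [14C]apixaban at 5 mg/kg (100 μCi/kg; 1.0 mg/mL, 20 μCi/mL in 0.5% Tween 80/Labrafil) after fasting, one dam per time point. Frozen carcasses were cut into 40 µm sagittal sections and read by phosphor-imaging QWBA against [14C]glucose standards. Fetal tissue radioactivity is reported as µg eq/g, with LLOQ 0.037 µg eq/g.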

Rattus norvegicus [15] = test: Biodistribution in fetal liver of pregnant Sprague-Dawley rat at 5 mg/kg, po administered as single dose measured after 4 hrs; set-up: dose 5 mg/kg, dosed compound name [14C]-apixaban, route oral
Method in brief: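 Pregnant rats, 270-319 g and fasted overnight, received [14C]apixaban by oral gavage at 100 μCi/kg in 0.5% Tween 80/Labrafil. One dam per time point was euthanized and frozen in hexane/dry ice. Fetal tissue radioactivity was measured by QWBA on 40 µm sagittal sections calibrated with [14C]glucose standards. Values are in µg eq/g, with LLOQ 0.037 μg eq/g.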

Liver [16] = test: Biodistribution in female Sprague-Dawley rat liver at 5 mg/kg, po administered as single dose measured after 1 hr; set-up: dose 5 mg/kg, dosed compound name [14C]-apixaban, route oral; method in brief: as §2
[17] = AUC (0 to t) in lactating Sprague-Dawley rat milk at 5 mg/kg, po administered as single dose; set-up: dose 5 mg/kg, dosed compound name [14C]-apixaban, route oral
Method in brief: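 Fasted lactating SD rats received 5 mg/kg [14C]apixaban orally (formulation 5.0 mg/mL, 20 μCi/mL). Oxytocin was injected subcutaneously 15 min before collection, and 1 mL milk was taken under anesthesia by milking machine. Sampling was predose and at 0.5–24 h, 3 rats per time point. Plasma was obtained at 1300g for 10 min. Duplicate 50–100 µL aliquots were counted by LSC for 10 min. AUC was calculated in WinNonlin.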

Heart = test: Biodistribution in pregnant Sprague-Dawley rat heart at 5 mg/kg, po administered as single dose measured after 8 hrs; set-up: dose 5 mg/kg, dosed compound name [14C]-apixaban, route oral

Radiolabel recovery (Rattus norvegicus [1]): Not detected assumed BLQ
Radiolabel recovery (Brain): < 0.037 ugequiv/g
Radiolabel recovery (Spleen): Not detected assumed BLQ
Radiolabel recovery (Thymus [2]): 0.09 ugequiv/g
Radiolabel recovery (Rattus norvegicus [3]): 0.22 ugequiv/g
Radiolabel recovery (Rattus norvegicus [4]): < 0.037 ugequiv/g
Radiolabel recovery (Thymus [6]): 0.46 ugequiv/g
Radiolabel recovery (Adrenal gland): 0.76 ugequiv/g
Radiolabel recovery (Rattus norvegicus [7]): 0.21 ugequiv/g
Radiolabel recovery (Muscle tissue): 0.05 ugequiv/g
Radiolabel recovery (Rattus norvegicus [8]): 0.05 ugequiv/g
AUC (Blood): 3780 ngequiv.hr/g
Radiolabel recovery (Rattus norvegicus [11]): 1.21 ugequiv/g
Radiolabel recovery (Liver [12]): 6.13 ugequiv/g
Radiolabel recovery (Rattus norvegicus [13]): 0.75 ugequiv/g
Radiolabel recovery (Rattus norvegicus [14]): 0.06 ugequiv/g
Radiolabel recovery (Rattus norvegicus [15]): 0.32 ugequiv/g
Radiolabel recovery (Liver [16]): 4.31 ugequiv/g
AUCt [17]: 103000 ngequiv.hr/g
Radiolabel recovery (Heart): 0.06 ugequiv/g
Structure (SMILES): COc1ccc(-n2nc(C(N)=O)c3c2C(=O)N(c2ccc(N4CCCC[14C]4=O)cc2)CC3)cc1
Radiolabel recovery (Rattus norvegicus [5]): Not sampled as not visualised in autoradiograph
Radiolabel recovery (Rattus norvegicus [9]): Not sampled as not visualised in autoradiograph
Radiolabel recovery (Rattus norvegicus [10]): Not sampled as not visualised in autoradiograph
